Results as given in ChEMBL document CHEMBL4261600 (Eur J Med Chem, 2018).
The source made the active and inactive calls.

What was measured:
[1] = target: Cyclin-dependent kinase 9 (Homo sapiens, UniProt P50750); test: Inhibition of CDK9 in human MV4-11 cells assessed as decrease in phosphorylation at Thr 186 residues up to 3 uM after 2 hrs by immunoblotting analysis; assay type: cell-based
MV4-11 = test: Induction of apoptosis in human MV4-11 cells assessed as decrease in BCL-2 level up to 3 uM after 2 hrs by immunoblotting analysis; assay type: functional, cell-based
[2] = Cmax in Sprague-Dawley rat at 20 mg/kg, po by LC-MS/MS analysis; assay type: ADME, organism-based; design: dose 20 mg/kg, route oral; details: in vivo
[3] = AUC (0 to t) in mouse at 10 mg/kg, po by LC-MS/MS analysis; assay type: ADME, organism-based; details: in vivo
Summary of the method: (§1)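 Non-compartmental PK. Male SD rats 190-210 g, mice and beagle dogs acclimatized one week, fasted 12 h with water, split into iv and po groups (mice 48, rats 6, dogs 6). iv 3/3/2 mg/kg (mice/rats/dogs); po 10/20/10 mg/kg; vehicle DMSO in 5% glucose water. Blood at 2 or 5 to 720 min; plasma protein-precipitated with methanol, caffeine internal standard, LC-MS/MS.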

[4] = AUC (0 to infinity) in mouse at 10 mg/kg, po by LC-MS/MS analysis; assay type: ADME, organism-based; design: dose 10 mg/kg, route oral, time infinity; details: in vivo; summary of the method: as §1
[5] = Clearance in mouse at 3 mg/kg, iv by LC-MS/MS analysis; assay type: ADME, organism-based; details: in vivo
[6] = system: Tyrosine-protein kinase ABL1 (Homo sapiens), P00519 [Q252H]; test: Binding affinity to human phosphorylated ABL1 Q252H mutant expressed in mammalian expression system assessed as remaining unbound target protein level at 1000 nM by Kinomescan method relative to control
Summary of the method: (§2)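 Single-point competition binding screen across a panel of 468 kinases and mutants, with the inhibitor at 1 μM. Binding is read out as percent of a DMSO control, and targets below 1 percent control were classed as strong binders.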

[7] = target: Atypical kinase COQ8B, mitochondrial (Homo sapiens) (UniProt Q96D53); test: Binding affinity to wild-type human full length ADCK4 (M1 to S544 residues) expressed in bacterial expression system assessed as remaining unbound target protein level at 1000 nM by Kinomescan method relative to control; summary of the method: as §2
[8] = target: BMP-2-inducible protein kinase (Homo sapiens) (UniProt Q9NSY1); test: Binding affinity to wild-type human partial length BIKE (S34 to N329 residues) expressed in bacterial expression system assessed as remaining unbound target protein level at 1000 nM by Kinomescan method relative to control
BMP-2-inducible protein kinase (Homo sapiens), sequence (Q9NSY1 whole entry, looked up, the tested form may be a part): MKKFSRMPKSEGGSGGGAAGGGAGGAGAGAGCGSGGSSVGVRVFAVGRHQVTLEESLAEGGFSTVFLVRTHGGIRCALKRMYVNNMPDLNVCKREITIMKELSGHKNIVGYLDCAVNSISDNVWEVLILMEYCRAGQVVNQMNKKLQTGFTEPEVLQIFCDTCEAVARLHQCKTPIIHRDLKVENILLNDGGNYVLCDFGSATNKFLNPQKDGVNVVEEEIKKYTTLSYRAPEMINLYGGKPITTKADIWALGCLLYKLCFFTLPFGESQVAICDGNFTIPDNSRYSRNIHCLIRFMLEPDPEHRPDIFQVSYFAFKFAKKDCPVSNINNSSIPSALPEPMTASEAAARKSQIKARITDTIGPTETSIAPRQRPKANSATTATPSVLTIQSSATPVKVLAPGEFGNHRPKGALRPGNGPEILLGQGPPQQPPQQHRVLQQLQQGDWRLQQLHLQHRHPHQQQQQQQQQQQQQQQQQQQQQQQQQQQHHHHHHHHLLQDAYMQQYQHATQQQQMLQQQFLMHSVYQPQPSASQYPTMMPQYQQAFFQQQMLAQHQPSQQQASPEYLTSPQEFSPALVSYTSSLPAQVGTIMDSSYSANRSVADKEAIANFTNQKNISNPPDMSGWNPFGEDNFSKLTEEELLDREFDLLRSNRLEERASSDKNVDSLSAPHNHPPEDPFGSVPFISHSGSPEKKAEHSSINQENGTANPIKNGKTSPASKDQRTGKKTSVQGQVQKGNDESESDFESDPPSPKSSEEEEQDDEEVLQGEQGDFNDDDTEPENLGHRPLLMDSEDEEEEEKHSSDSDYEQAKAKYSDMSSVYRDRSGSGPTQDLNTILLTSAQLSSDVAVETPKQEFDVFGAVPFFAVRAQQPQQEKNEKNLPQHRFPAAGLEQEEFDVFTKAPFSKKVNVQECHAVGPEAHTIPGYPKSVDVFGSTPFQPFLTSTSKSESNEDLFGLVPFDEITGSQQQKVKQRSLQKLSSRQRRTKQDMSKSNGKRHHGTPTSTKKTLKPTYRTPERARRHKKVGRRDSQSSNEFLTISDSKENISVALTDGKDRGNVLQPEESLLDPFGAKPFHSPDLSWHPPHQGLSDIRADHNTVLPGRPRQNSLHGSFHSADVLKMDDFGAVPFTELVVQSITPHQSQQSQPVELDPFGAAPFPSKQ
Summary of the method: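 Profiled in a KINOMEscan binding panel with the inhibitor at a single concentration of 1 μM. Binding to each kinase was read out as percent of control, relative to a DMSO control. Strong binders were defined as those with a percent control value below 1.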

[9] = target: Cyclin-dependent kinase 7 (Homo sapiens) (UniProt P50613); test: Binding affinity to wild-type human full length CDK7 (M1 to L344 residues) expressed in mammalian expression system assessed as remaining unbound target protein level at 1000 nM by Kinomescan method relative to control
Summary of the method: (§3)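 KINOMEscan competitive binding profile at 1 μM inhibitor. Remaining target binding reported as percent of DMSO control.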

[10] = target: Dual specificity protein kinase CLK2 (Homo sapiens) (UniProt P49760); test: Binding affinity to wild-type human partial length CLK2 (D144 to R498 residues) expressed in bacterial expression system assessed as remaining unbound target protein level at 1000 nM by Kinomescan method relative to control
Summary of the method: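 KINOMEscan competition binding profile across a panel of 468 kinases and mutants, with the inhibitor tested at a single concentration of 1 μM. Binding is reported as percent of control, meaning signal relative to a DMSO control.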

[11] = target: Serine/threonine-protein kinase/endoribonuclease IRE1 (Homo sapiens) (UniProt O75460); test: Binding affinity to wild-type human partial length ERN1 (S551 to E852 residues) expressed in mammalian expression system assessed as remaining unbound target protein level at 1000 nM by Kinomescan method relative to control
Summary of the method: (§4)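 KINOMEscan binding panel of 468 kinases/mutants. Inhibitor was tested at a single concentration of 1 μM. Binding is reported as percent of control, defined relative to a DMSO control.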

[12] = target: Hormonally up-regulated neu tumor-associated kinase (Homo sapiens) (UniProt P57058); test: Binding affinity to wild-type human partial length HUNK (A31 to K354 residues) expressed in bacterial expression system assessed as remaining unbound target protein level at 1000 nM by Kinomescan method relative to control; summary of the method: as §4
[13] = target: Serine/threonine-protein kinase 3 (Homo sapiens) (UniProt Q13188); test: Binding affinity to wild-type human partial length MST2 (D17 to E318 residues) expressed in bacterial expression system assessed as remaining unbound target protein level at 1000 nM by Kinomescan method relative to control; summary of the method: as §4
[14] = target: Serine/threonine-protein kinase 38-like (Homo sapiens) (UniProt Q9Y2H1); test: Binding affinity to wild-type human partial length NDR2 (N34 to E447 residues) expressed in bacterial expression system assessed as remaining unbound target protein level at 1000 nM by Kinomescan method relative to control
Serine/threonine-protein kinase 38-like (Homo sapiens), sequence (Q9Y2H1 2-464 limits assumed): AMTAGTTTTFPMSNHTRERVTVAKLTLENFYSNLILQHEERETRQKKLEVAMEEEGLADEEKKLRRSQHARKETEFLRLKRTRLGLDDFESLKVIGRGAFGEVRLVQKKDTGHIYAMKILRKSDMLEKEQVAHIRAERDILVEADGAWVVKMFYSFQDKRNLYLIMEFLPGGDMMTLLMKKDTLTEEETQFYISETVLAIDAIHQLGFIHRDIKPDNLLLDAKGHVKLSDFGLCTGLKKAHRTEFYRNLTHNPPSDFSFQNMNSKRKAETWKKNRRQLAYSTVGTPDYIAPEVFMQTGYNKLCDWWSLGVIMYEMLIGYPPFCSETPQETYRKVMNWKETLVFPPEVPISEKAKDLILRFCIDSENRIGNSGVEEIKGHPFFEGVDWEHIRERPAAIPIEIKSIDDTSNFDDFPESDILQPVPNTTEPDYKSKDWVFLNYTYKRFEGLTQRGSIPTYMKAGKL

[15] = target: Serine/threonine-protein kinase OSR1 (Homo sapiens) (UniProt O95747); test: Binding affinity to wild-type human full length OSR1 (M1 to S527 residues) expressed in mammalian expression system assessed as remaining unbound target protein level at 1000 nM by Kinomescan method relative to control; summary of the method: as §2
Serine/threonine-protein kinase OSR1 (Homo sapiens), sequence (O95747 2-527 limits assumed): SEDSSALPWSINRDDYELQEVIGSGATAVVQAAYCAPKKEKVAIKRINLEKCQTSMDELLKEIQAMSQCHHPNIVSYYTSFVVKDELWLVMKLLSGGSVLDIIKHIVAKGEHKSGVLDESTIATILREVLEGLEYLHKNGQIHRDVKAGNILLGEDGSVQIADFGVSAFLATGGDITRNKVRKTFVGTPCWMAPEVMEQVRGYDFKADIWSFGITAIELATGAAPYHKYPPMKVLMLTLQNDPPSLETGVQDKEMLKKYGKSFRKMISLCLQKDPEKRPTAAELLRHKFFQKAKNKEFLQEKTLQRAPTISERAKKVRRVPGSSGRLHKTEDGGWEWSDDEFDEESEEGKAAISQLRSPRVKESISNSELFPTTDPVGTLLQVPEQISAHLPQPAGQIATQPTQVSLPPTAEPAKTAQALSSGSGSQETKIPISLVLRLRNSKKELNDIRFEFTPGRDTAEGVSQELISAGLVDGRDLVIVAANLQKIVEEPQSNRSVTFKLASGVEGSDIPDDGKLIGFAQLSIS

[16] = target: Calcium-dependent protein kinase 1 (Plasmodium falciparum) (UniProt P62344); test: Binding affinity to wild-type Plasmodium falciparum full length CDPK1 (M1 to S524 residues) expressed in mammalian expression system assessed as remaining unbound target protein level at 1000 nM by Kinomescan method relative to control; summary of the method: as §3
Calcium-dependent protein kinase 1 (Plasmodium falciparum), sequence (P62344 2-524 limits assumed): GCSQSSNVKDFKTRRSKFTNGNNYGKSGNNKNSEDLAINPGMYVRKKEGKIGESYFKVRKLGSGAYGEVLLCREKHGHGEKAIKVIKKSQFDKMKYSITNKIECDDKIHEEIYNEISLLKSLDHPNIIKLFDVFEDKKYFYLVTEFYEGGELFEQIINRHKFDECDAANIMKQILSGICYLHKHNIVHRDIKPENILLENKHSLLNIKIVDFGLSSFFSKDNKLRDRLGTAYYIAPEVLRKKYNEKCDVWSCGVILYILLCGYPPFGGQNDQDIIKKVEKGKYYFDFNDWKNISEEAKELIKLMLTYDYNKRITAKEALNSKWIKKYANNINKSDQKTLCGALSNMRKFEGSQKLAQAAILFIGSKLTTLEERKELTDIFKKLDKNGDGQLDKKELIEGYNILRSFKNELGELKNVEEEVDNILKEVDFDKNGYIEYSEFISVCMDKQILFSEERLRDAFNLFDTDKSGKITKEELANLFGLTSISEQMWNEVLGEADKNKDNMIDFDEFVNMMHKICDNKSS

[17] = target: Phosphatidylinositol 5-phosphate 4-kinase type-2 gamma (Homo sapiens) (UniProt Q8TBX8); test: Binding affinity to wild-type human partial length PIP5K2C (M1 to A421 residues) expressed in mammalian expression system assessed as remaining unbound target protein level at 1000 nM by Kinomescan method relative to control
[18] = target: Rho-associated protein kinase 2 (Homo sapiens) (UniProt O75116); test: Binding affinity to wild-type human partial length ROCK2 (M1 to T431 residues) expressed in mammalian expression system assessed as remaining unbound target protein level at 1000 nM by Kinomescan method relative to control
Rho-associated protein kinase 2 (Homo sapiens), sequence (O75116 whole entry, looked up, the tested form may be a part): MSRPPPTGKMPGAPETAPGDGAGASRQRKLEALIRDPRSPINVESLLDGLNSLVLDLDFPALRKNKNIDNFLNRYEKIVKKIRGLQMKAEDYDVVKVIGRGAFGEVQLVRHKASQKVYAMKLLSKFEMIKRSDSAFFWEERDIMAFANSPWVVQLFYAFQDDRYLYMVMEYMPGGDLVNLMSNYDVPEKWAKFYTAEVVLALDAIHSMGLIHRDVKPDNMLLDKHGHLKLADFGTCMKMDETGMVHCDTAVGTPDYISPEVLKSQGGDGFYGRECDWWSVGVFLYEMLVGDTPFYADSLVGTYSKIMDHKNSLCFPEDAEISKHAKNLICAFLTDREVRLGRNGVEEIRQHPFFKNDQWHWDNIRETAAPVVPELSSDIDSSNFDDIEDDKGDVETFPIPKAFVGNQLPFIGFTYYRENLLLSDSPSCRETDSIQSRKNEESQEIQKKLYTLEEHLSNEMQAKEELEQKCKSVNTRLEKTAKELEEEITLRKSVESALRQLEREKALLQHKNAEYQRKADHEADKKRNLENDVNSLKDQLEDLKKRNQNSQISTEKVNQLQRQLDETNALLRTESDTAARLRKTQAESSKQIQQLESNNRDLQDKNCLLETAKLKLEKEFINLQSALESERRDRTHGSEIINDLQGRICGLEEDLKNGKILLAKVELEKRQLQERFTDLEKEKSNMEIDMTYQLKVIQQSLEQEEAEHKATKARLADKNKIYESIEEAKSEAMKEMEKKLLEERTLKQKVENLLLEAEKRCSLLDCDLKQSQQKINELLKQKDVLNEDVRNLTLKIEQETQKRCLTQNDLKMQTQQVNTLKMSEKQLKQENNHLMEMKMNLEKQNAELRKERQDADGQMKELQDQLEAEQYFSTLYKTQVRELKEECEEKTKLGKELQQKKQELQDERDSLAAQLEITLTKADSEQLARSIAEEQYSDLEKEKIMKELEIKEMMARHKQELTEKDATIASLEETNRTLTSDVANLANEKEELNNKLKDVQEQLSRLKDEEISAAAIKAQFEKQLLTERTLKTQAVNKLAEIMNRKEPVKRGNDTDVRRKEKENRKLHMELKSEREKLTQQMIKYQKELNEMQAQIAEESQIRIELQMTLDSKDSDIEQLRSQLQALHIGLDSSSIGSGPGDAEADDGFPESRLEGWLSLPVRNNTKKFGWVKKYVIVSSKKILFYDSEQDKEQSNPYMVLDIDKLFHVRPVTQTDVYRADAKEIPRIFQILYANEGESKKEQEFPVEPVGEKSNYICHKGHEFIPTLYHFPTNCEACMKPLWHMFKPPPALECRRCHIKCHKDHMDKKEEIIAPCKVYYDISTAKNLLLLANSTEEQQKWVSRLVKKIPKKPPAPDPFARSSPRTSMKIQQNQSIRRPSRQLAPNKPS

[19] = target: Serine/threonine-protein kinase ULK2 (Homo sapiens) (UniProt Q8IYT8); test: Binding affinity to wild-type human partial length ULK2 (M1 to S301 residues) expressed in mammalian expression system assessed as remaining unbound target protein level at 1000 nM by Kinomescan method relative to control
[20] = target: Wee1-like protein kinase (Homo sapiens) (UniProt P30291); test: Binding affinity to wild-type human partial length WEE1 (M291 to K575 residues) expressed in bacterial expression system assessed as remaining unbound target protein level at 1000 nM by Kinomescan method relative to control
[21] = target: Cyclin-dependent kinase 11B (Homo sapiens, UniProt P21127); test: Inhibition of recombinant GST-tagged inactive state of human CDK11
Cyclin-dependent kinase 11B, sequence (P21127 whole entry): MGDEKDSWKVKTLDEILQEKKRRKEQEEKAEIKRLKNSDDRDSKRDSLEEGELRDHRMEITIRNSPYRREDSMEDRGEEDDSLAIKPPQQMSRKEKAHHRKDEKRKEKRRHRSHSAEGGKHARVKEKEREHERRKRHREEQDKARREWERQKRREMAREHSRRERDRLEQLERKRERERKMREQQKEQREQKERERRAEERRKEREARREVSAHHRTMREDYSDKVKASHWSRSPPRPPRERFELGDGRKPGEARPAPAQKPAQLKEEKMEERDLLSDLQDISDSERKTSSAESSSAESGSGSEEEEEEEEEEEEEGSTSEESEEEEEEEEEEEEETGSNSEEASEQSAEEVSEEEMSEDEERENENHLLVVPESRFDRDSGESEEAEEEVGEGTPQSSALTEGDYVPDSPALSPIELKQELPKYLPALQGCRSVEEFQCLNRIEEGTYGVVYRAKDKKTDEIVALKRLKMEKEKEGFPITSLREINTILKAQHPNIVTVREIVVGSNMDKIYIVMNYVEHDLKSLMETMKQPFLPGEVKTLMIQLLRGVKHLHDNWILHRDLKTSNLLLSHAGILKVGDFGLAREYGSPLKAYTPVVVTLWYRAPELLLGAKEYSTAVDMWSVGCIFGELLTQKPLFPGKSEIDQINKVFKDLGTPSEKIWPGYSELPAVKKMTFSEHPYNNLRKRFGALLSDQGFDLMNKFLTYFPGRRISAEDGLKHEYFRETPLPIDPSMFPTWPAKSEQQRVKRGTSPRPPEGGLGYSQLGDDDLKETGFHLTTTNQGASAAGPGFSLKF

Homo sapiens = organism: Homo sapiens; test: Selectivity ratio of IC50 for recombinant full length His-tagged human CDK7/cyclin H/MNAT1 to IC50 for recombinant full length His-tagged human CDK9/CyclinT1

COCCN[C@H]1CC[C@H](Nc2cc(-c3csc(NCC4(C#N)CCOCC4)n3)c(Cl)cn2)CC1
inhibition [1]: inactive
Activity (MV4-11): inactive
Cmax [2]: 329 ng/mL
AUC(0-t) [3]: 591 ng·h/mL
AUC(0-inf) [4]: 612 ng·h/mL
clearance [5]: 123 mL/min/kg
Activity [6]: 90%
Activity [7]: 65%
Activity [8]: 100%
Activity [9]: 1.8%
Activity [10]: 38%
Activity [11]: 61%
Activity [12]: 81%
Activity [13]: 69%
Activity [14]: 78%
Activity [15]: 100%
Activity [16]: 77%
Activity [17]: 59%
Activity [18]: 98%
Activity [19]: 100%
Activity [20]: 94%
IC50 [21]: > 10 µM
Ratio IC50 (Homo sapiens): > 1000
